Consider six molecules from ChEMBL document CHEMBL4613252 (J Nat Prod, 2020).

Experiment [1] relates to HT-29. Kind of experiment: Cytotoxicity against human HT-29 cells after 72 hrs by CellTiter 96 Aqueous One Solution reagent based assay. Conditions: HT-29, 72 h. It is filed as functional, cell-based.
In experiment [2] the test system is MDA-MB-435. Put plainly: Cytotoxicity against human MDA-MB-435 cells after 72 hrs by CellTiter 96 Aqueous One Solution reagent based assay. It is filed as functional, cell-based. Particulars: MDA-MB-435, 72 h.
Experiment [3] concerns MDA-MB-231. Put plainly: Cytotoxicity against human MDA-MB-231 cells after 72 hrs by CellTiter 96 Aqueous One Solution reagent based assay. It is filed as functional, cell-based. Conditions: MDA-MB-231, 72 h.
The subject of experiment [4] is OVCAR-3. Put plainly: Cytotoxicity against human OVCAR3 cells after 72 hrs by CellTiter 96 Aqueous One Solution reagent based assay. Particulars: OVCAR-3, 72 h. It is filed as functional, cell-based.
Experiment [5] can be described thus: Inhibition of porcine cortex Na+/K+-ATPase using ATP as substrate after 15 mins by ADP-Glo Reagent based method. Further details: species or system Sus scrofa. The method in brief:
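Enzyme from porcine cerebral cortex in assay buffer, preincubated with compound in DMSO or DMSO alone; ATP added, 15 min reaction. ADP formed was quantified luminescently: 40 min with ADP-Glo reagent, then 60 min with detection reagent (luciferin/luciferase). Concentration-response over a range of concentrations; IC50 derived; triplicate, three independent experiments.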
Background: ADP-Glo first removes unused ATP, then detects ADP through luciferase.

Experiment [6] deals with NCI-H1299. Put plainly: Inhibition of glucose transporter in human NCI-H1299 cells assessed as reduction in [3H]2-deoxy-D-glucose uptake at 30 uM preincubated for 15 mins followed by [3H]2-deoxy-D-glucose addition and measured after 40 mins by liquid scintillation counting method. It is filed as cell-based. An outline of the steps:
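H1299 NSCLC cells (maintained in DMEM, 25 mM glucose, 10% FBS) serum-starved 1.5 h in FBS-free DMEM, then 30 min in glucose-free KRP buffer. Compound at 30 μM final, 15 min; uptake started with 37 MBq/L 2-deoxy-D-[3H]glucose plus 1 mM glucose (final), 40 min. Stopped with PBS, lysate radioactivity counted. Vehicle negative control, WZB117 positive control; n = 3, Student's t-test versus vehicle.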

pIC50: −log10 of the molar value. Calls of active or inactive are those of the source. No cut-off for these calls is given here. Where only a bound is given, the exact number is not on record here.

For the molecule `CC(=O)O[C@H]1[C@@H](OC(C)=O)C[C@H](O[C@H]2[C@@H](O)C[C@H](O[C@H]3[C@@H](O)C[C@H](O[C@H]4CC[C@@]5(C)[C@H](CC[C@@H]6[C@@H]5C[C@@H](OC(C)=O)[C@]5(C)[C@@H](C7=CC(=O)OC7)CC[C@]65O)C4)O[C@@H]3C)O[C@@H]2C)O[C@@H]1C`, the pIC50 – broadly, −log10 of the IC50, conventionally taken in molar units – in experiment [1] is less than 5.00; in experiment [2], less than 5.00; in experiment [3] it was less than 5.00; in experiment [4] it was 5.21.
On to `C[C@]12[C@H](O)CC3=C(CC[C@@H]4C[C@@H](O)CC[C@]34C)[C@H]1CC[C@@H]2C1=CC(=O)OC1`, for which the pIC50 in experiment [1], in experiment [2], in experiment [3] and in experiment [4] was less than 5.00 each time.
Consider `CC(=O)O[C@H]1[C@@H](OC(C)=O)C[C@H](O[C@H]2[C@@H](OC(C)=O)C[C@H](O[C@H]3[C@@H](OC(C)=O)C[C@H](O[C@H]4CC[C@@]5(C)[C@H](CC[C@@H]6[C@@H]5C[C@@H](OC(C)=O)[C@]5(C)[C@@H](C7=CC(=O)OC7)CC[C@]65O)C4)O[C@@H]3C)O[C@@H]2C)O[C@@H]1C`, for which the pIC50 in experiment [1] is less than 5.00; in experiment [2] it was less than 5.00; in experiment [3] it was less than 5.00; in experiment [4] it was 5.09.
`C[C@]12CC[C@H](O)C[C@H]1CC[C@@H]1[C@@H]2C[C@@H](O)[C@]2(C)[C@@H](C3=CC(=O)OC3)CC[C@]12O` [DIGOXIGENIN]: the pIC50 was 5.44 in experiment [1], 6.05 in experiment [2], 5.49 in experiment [3] and 5.62 in experiment [4].
Regarding `C[C@H]1O[C@@H](O[C@H]2[C@@H](O)C[C@H](O[C@H]3[C@@H](O)C[C@H](O[C@H]4CC[C@@]5(C)[C@H](CC[C@@H]6[C@@H]5C[C@@H](O)[C@]5(C)[C@H]([C@@H]7CC(=O)O[C@@H]7O)CC[C@]65O)C4)O[C@@H]3C)O[C@@H]2C)C[C@H](O)[C@@H]1O`, the pIC50 in experiment [5] was 3.80; in experiment [1] it was less than 5.00; in experiment [2] it was less than 5.00; in experiment [3] it was less than 5.00; in experiment [4] it was less than 5.00.
Consider `C[C@H]1O[C@@H](O[C@H]2[C@@H](O)C[C@H](O[C@H]3[C@@H](O)C[C@H](O[C@H]4CC[C@@]5(C)[C@H](CC[C@@H]6[C@@H]5C[C@@H](O)[C@]5(C)[C@@H](C7=CC(=O)OC7)CC[C@]65O)C4)O[C@@H]3C)O[C@@H]2C)C[C@H](O)[C@@H]1O` [DIGOXIN], for which, in experiment [6], the outcome was inactive. For the same molecule, the negative-log IC50 (pIC50) in experiment [5] was 6.64; in experiment [1], 6.55; in experiment [2] it was 6.77; in experiment [3] it was 6.51.
